Measurements taken from ChEMBL document CHEMBL4732237, “Discovery of 4-alkoxy-2-aryl-6,7-dimethoxyquinolines as a new class of topoisomerase I inhibitors endowed with potent in vitro anticancer activity” (2021).

Experiments:
Format in all cases: functional
Details in all cases: read-out: GI
[1] = test system: IGROV-1; assay: Growth inhibition of human IGROV-1 cells at 10 uM incubated for 48 hrs by sulforhodamine B assay relative to control
In short: (§1)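 NCI-60 single-dose screen. Cells were grown in RPMI 1640 with 5% FBS and 2 mM L-glutamine and plated 24 h before drug addition. Compound was added at one concentration in DMSO-derived medium and incubated for 48 h at 37 °C in 5% CO2. Read-out was SRB protein stain at 515 nm. Result is percent growth versus the no-drug control and the time-zero cell count; values below 0 indicate lethality.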

[2] = test system: NCI/ADR-RES; assay: Growth inhibition of human NCI/ADR-RES cells at 10 uM incubated for 48 hrs by sulforhodamine B assay relative to control
In short: (§2)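 NCI one-dose screen. Cells grown in RPMI 1640 with 5% FBS and 2 mM L-glutamine, plated and incubated 24 h at 37 °C, 5% CO2. DMSO-dissolved drug added, then 48 h further incubation. Adherent cells fixed with cold TCA, suspension cells fixed after settling. Stained with 0.4% SRB, absorbance read at 515 nm. Reported as percent growth relative to no-drug control and time-zero cell number.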

[3] = test system: SK-MEL-2; assay: Growth inhibition of human SK-MEL-2 cells at 10 uM incubated for 48 hrs by sulforhodamine B assay relative to control; in short: as §2
[4] = test system: NCI-H460; assay: Growth inhibition of human NCI-H460 cells at 10 uM incubated for 48 hrs by sulforhodamine B assay relative to control; in short: as §2
[5] = test system: OVCAR-5; assay: Growth inhibition of human OVCAR-5 cells at 10 uM incubated for 48 hrs by sulforhodamine B assay relative to control; in short: as §2
[6] = test system: HOP-62; assay: Growth inhibition of human HOP-62 cells at 10 uM incubated for 48 hrs by sulforhodamine B assay relative to control; in short: as §1
[7] = test system: SR; assay: Growth inhibition of human SR cells at 10 uM incubated for 48 hrs by sulforhodamine B assay relative to control; in short: as §2
[8] = test system: KM12; assay: Growth inhibition of human KM12 cells at 10 uM incubated for 48 hrs by sulforhodamine B assay relative to control; in short: as §1
[9] = test system: SK-MEL-5; assay: Growth inhibition of human SK-MEL-5 cells at 10 uM incubated for 48 hrs by sulforhodamine B assay relative to control; in short: as §2
[10] = test system: SN12C; assay: Growth inhibition of human SN12C cells at 10 uM incubated for 48 hrs by sulforhodamine B assay relative to control; in short: as §2
[11] = test system: COLO 205; assay: Growth inhibition of human COLO 205 cells at 10 uM incubated for 48 hrs by sulforhodamine B assay relative to control; in short: as §1
[12] = test system: HL-60(TB); assay: Growth inhibition of human HL-60(TB) cells at 10 uM incubated for 48 hrs by sulforhodamine B assay relative to control
In short: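 NCI-60 one-dose screen: same culture, 48 h drug exposure and SRB read-out. Reported as percent growth relative to no-drug control and to time-zero cell number; 0–100 means growth inhibition, below 0 means lethality.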

[13] = test system: OVCAR-3; assay: Growth inhibition of human OVCAR-3 cells at 10 uM incubated for 48 hrs by sulforhodamine B assay relative to control; in short: as §2
[14] = test system: SK-MEL-28; assay: Growth inhibition of human SK-MEL-28 cells at 10 uM incubated for 48 hrs by sulforhodamine B assay relative to control; in short: as §2
[15] = test system: MCF7; assay: Growth inhibition of human MCF7 cells at 10 uM incubated for 48 hrs by sulforhodamine B assay relative to control; in short: as §1
[16] = test system: SNB-19; assay: Growth inhibition of human SNB-19 cells at 10 uM incubated for 48 hrs by sulforhodamine B assay relative to control; in short: as §2
[17] = test system: SF-268; assay: Growth inhibition of human SF-268 cells at 10 uM incubated for 48 hrs by sulforhodamine B assay relative to control; in short: as §2
[18] = test system: RXF 393; assay: Growth inhibition of human RXF 393 cells at 10 uM incubated for 48 hrs by sulforhodamine B assay relative to control; in short: as §2
[19] = test system: MDA-MB-468; assay: Growth inhibition of human MDA-MB-468 cells at 10 uM incubated for 48 hrs by sulforhodamine B assay relative to control; in short: as §1
[20] = test system: T47D; assay: Growth inhibition of human T47D cells at 10 uM incubated for 48 hrs by sulforhodamine B assay relative to control
In short: (§3)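 NCI one-dose screen across a 59-line panel. Cells were grown in RPMI 1640 with 5% FBS and 2 mM L-glutamine, plated and pre-incubated 24 h, then exposed to drug for 48 h at 37 °C, 5% CO2. Adherent cells were fixed with cold TCA (10% final), stained with 0.4% SRB in 1% acetic acid and read at 515 nm. Result is percent growth relative to no-drug control and time-zero cell count.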

[21] = test system: Hs-578T; assay: Growth inhibition of human HS-578T cells at 10 uM incubated for 48 hrs by sulforhodamine B assay relative to control; in short: as §1
[22] = test system: PC-3; assay: Growth inhibition of human PC-3 cells at 10 uM incubated for 48 hrs by sulforhodamine B assay relative to control; in short: as §2
[23] = test system: UO-31; assay: Growth inhibition of human UO-31 cells at 10 uM incubated for 48 hrs by sulforhodamine B assay relative to control; in short: as §3
[24] = test system: LOX IMVI; assay: Growth inhibition of human LOX IMVI cells at 10 uM incubated for 48 hrs by sulforhodamine B assay relative to control; in short: as §1
[25] = test system: NCI-H226; assay: Growth inhibition of human NCI-H226 cells at 10 uM incubated for 48 hrs by sulforhodamine B assay relative to control; in short: as §2
[26] = test system: SNB-75; assay: Growth inhibition of human SNB-75 cells at 10 uM incubated for 48 hrs by sulforhodamine B assay relative to control; in short: as §2
[27] = test system: M14; assay: Growth inhibition of human M14 cells at 10 uM incubated for 48 hrs by sulforhodamine B assay relative to control; in short: as §1
[28] = test system: OVCAR-8; assay: Growth inhibition of human OVCAR-8 cells at 10 uM incubated for 48 hrs by sulforhodamine B assay relative to control; in short: as §2
[29] = test system: SF-539; assay: Growth inhibition of human SF-539 cells at 10 uM incubated for 48 hrs by sulforhodamine B assay relative to control; in short: as §2
[30] = test system: SF-295; assay: Growth inhibition of human SF-295 cells at 10 uM incubated for 48 hrs by sulforhodamine B assay relative to control; in short: as §2
[31] = test system: UACC-62; assay: Growth inhibition of human UACC-62 cells at 10 uM incubated for 48 hrs by sulforhodamine B assay relative to control; in short: as §3
[32] = test system: MDA-MB-435; assay: Growth inhibition of human MDA-MB-435 cells at 10 uM incubated for 48 hrs by sulforhodamine B assay relative to control; in short: as §1
[33] = test system: EKVX; assay: Growth inhibition of human EKVX cells at 10 uM incubated for 48 hrs by sulforhodamine B assay relative to control; in short: as §1
[34] = test system: MDA-MB-231; assay: Growth inhibition of human MDA-MB-231 cells at 10 uM incubated for 48 hrs by sulforhodamine B assay relative to control; in short: as §1
[35] = test system: K562; assay: Growth inhibition of human K562 cells at 10 uM incubated for 48 hrs by sulforhodamine B assay relative to control; in short: as §1
[36] = test system: NCI-H522; assay: Growth inhibition of human NCI-H522 cells at 10 uM incubated for 48 hrs by sulforhodamine B assay relative to control; in short: as §2

SMILES | inhibition of growth at 10 µM [1] [%] | inhibition of growth at 10 µM [2] [%] | inhibition of growth at 10 µM [3] [%] | inhibition of growth at 10 µM [4] [%] | inhibition of growth at 10 µM [5] [%] | inhibition of growth at 10 µM [6] [%] | inhibition of growth at 10 µM [7] [%] | inhibition of growth at 10 µM [8] [%] | inhibition of growth at 10 µM [9] [%] | inhibition of growth at 10 µM [10] [%] | inhibition of growth at 10 µM [11] [%] | inhibition of growth at 10 µM [12] [%] | inhibition of growth at 10 µM [13] [%] | inhibition of growth at 10 µM [14] [%] | inhibition of growth at 10 µM [15] [%] | inhibition of growth at 10 µM [16] [%] | inhibition of growth at 10 µM [17] [%] | inhibition of growth at 10 µM [18] [%] | inhibition of growth at 10 µM [19] [%] | inhibition of growth at 10 µM [20] [%] | also measured
COc1cc2nc(-c3ccc(Cl)cc3)cc(OCCCN3CCOCC3)c2cc1OC | 62 | 62 | 62 | 62 | 62 | 62 | 62 | 62 | 62 | 62 | 62 | 62 | 62 | 62 | 62 | 62 | 62 | 62 | 62 | 62 | inhibition of growth at 10 µM [21]: 62%; inhibition of growth at 10 µM [22]: 62%; inhibition of growth at 10 µM [23]: 62%; inhibition of growth at 10 µM [24]: 62%; inhibition of growth at 10 µM [25]: 62%; inhibition of growth at 10 µM [26]: 62%; inhibition of growth at 10 µM [27]: 62%; inhibition of growth at 10 µM [28]: 62%; inhibition of growth at 10 µM [29]: 62%; inhibition of growth at 10 µM [30]: 62%; inhibition of growth at 10 µM [31]: 62%; inhibition of growth at 10 µM [32]: 62%; inhibition of growth at 10 µM [33]: 62%; inhibition of growth at 10 µM [34]: 62%; inhibition of growth at 10 µM [35]: 62%; inhibition of growth at 10 µM [36]: 62%
COc1cc2nc(-c3ccc(Cl)cc3)cc(OCCN3CCCC3)c2cc1OC | 3 | 3 | 3 | 3 | 3 | 3 | 3 | 3 | 3 | 3 | 3 | 3 | 3 | 3 | 3 | 3 | 3 | 3 | 3 | 3 | inhibition of growth at 10 µM [21]: 3%; inhibition of growth at 10 µM [22]: 3%; inhibition of growth at 10 µM [23]: 3%; inhibition of growth at 10 µM [24]: 3%; inhibition of growth at 10 µM [25]: 3%; inhibition of growth at 10 µM [26]: 3%; inhibition of growth at 10 µM [27]: 3%; inhibition of growth at 10 µM [28]: 3%; inhibition of growth at 10 µM [29]: 3%; inhibition of growth at 10 µM [30]: 3%; inhibition of growth at 10 µM [31]: 3%; inhibition of growth at 10 µM [32]: 3%; inhibition of growth at 10 µM [33]: 3%; inhibition of growth at 10 µM [34]: 3%; inhibition of growth at 10 µM [35]: 3%; inhibition of growth at 10 µM [36]: 3%
